ChEMBL document CHEMBL1124947, “Cationic antiprotozoal drugs. Trypanocidal activity of 2-(4'-formylphenyl)imidazo[1,2-a]pyridinium guanylhydrazones and related derivatives of quaternary heteroaromatic compounds” (J Med Chem, 1990)

What was measured:
Type in all cases: functional
[1] = system: Mus musculus; experiment: Trypanocidal Activity at I.C.E. value 0.84 when administered subcutaneously.
In short: (§1)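 Mice, in groups of five per dose, were given a standard inoculum of blood-stage T. rhodesiense that is lethal to all untreated controls, then dosed subcutaneously. Usually 11 dose levels were used (2^n × 0.42 mg/kg).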

[2] = system: Mus musculus; experiment: Trypanocidal Activity at I.C.E. value 0.40 when administered perorally.
[3] = system: Mus musculus; experiment: Trypanocidal Activity at I.C.E. value 0.31 when administered perorally.
[4] = system: Mus musculus; experiment: Trypanocidal Activity at I.C.E. value 0.94 when administered subcutaneously.; in short: as §1
[5] = system: Mus musculus; experiment: Trypanocidal Activity at I.C.E. value 0.12 when administered perorally.
[6] = system: Mus musculus; experiment: Trypanocidal Activity at I.C.E. value 0.21 when administered subcutaneously.
[7] = system: Mus musculus; experiment: Trypanocidal Activity at I.C.E. value 0.19 when administered subcutaneously.
[8] = system: Mus musculus; experiment: Trypanocidal Activity at I.C.E. value 0.17 when administered perorally.
[9] = system: Mus musculus; experiment: Trypanocidal Activity at I.C.E. value 0.20 when administered subcutaneously.
[10] = system: Mus musculus; experiment: Trypanocidal Activity at I.C.E. value 0.50 when administered subcutaneously.
In short: (§2)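 Blood-stage T. rhodesiense infection came from a standard inoculum lethal to all untreated mice. Drug was given by subcutaneous injection to groups of five mice. Survival beyond 30 days counted as cure. […] Sub-curative doses scored 0, and data were normalized at each dose.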

[11] = system: Mus musculus; experiment: Trypanocidal Activity at I.C.E. value 0.20 when administered perorally.
[12] = system: Mus musculus; experiment: Trypanocidal Activity at I.C.E. value 0.30 when administered subcutaneously.; in short: as §2
[13] = system: Mus musculus; experiment: Trypanocidal Activity at I.C.E. value 0.52 when administered perorally.
[14] = system: Mus musculus; experiment: Trypanocidal Activity at I.C.E. value 0.86 when administered subcutaneously.; in short: as §1
[15] = system: Mus musculus; experiment: Trypanocidal Activity at I.C.E. value 0.06 when administered perorally.
[16] = system: Mus musculus; experiment: Trypanocidal Activity at I.C.E. value 0.22 when administered subcutaneously.
[17] = system: Trypanosoma brucei rhodesiense; experiment: In Vitro measurement of inhibition of leucine uptake in cell culture of Trypanosoma rhodesiense; conditions: read-out: ID50 (the source's name)
In short: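 Trypanosomes harvested from infected rats, cultured 3 h with several concentrations of drug, usually 0.1–100 µg/mL. Radiolabeled L-leucine uptake measured. ID50 is the concentration in µg/mL giving 50% inhibition of incorporation.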

[18] = system: Trypanosoma brucei rhodesiense; experiment: In Vitro measurement of inhibition of thymidine uptake in cell culture of Trypanosoma rhodesiense; conditions: read-out: ID50 (the source's name)
In short: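 Parasites harvested from infected rats and incubated 3 h across a drug concentration series, usually 0.1–100 µg/mL. Incorporation of radiolabeled thymidine measured. ID50 is the concentration (µg/mL) producing 50% inhibition.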

[19] = system: Mus musculus; experiment: Trypanocidal Activity at I.C.E. value 0.55 when administered subcutaneously.; in short: as §1
[20] = system: Mus musculus; experiment: Trypanocidal Activity at I.C.E. value 0.76 when administered subcutaneously.; in short: as §1
[21] = system: Mus musculus; experiment: Trypanocidal Activity at I.C.E. value 0.62 when administered subcutaneously.; in short: as §1
[22] = system: Mus musculus; experiment: Trypanocidal Activity at I.C.E. value 0.28 when administered perorally.
[23] = system: Mus musculus; experiment: Trypanocidal Activity at I.C.E. value 0.83 when administered subcutaneously.; in short: as §1
[24] = system: Mus musculus; experiment: Trypanocidal Activity at I.C.E. value 0.49 when administered perorally.
[25] = system: Mus musculus; experiment: Trypanocidal Activity at I.C.E. value 0.46 when administered subcutaneously.; in short: as §2
[26] = system: Mus musculus; experiment: Trypanocidal Activity at I.C.E. value 0.34 when administered subcutaneously.; in short: as §2
[27] = system: Mus musculus; experiment: Trypanocidal Activity at I.C.E. value 0.66 when administered subcutaneously.; in short: as §1
[28] = system: Mus musculus; experiment: Trypanocidal Activity at I.C.E. value 0.49 when administered subcutaneously.; in short: as §2
[29] = system: Mus musculus; experiment: Trypanocidal Activity at I.C.E. value 0.23 when administered subcutaneously.; in short: as §2
[30] = system: Mus musculus; experiment: Trypanocidal Activity at I.C.E. value >0.15 when administered subcutaneously.; in short: as §1
[31] = system: Mus musculus; experiment: Trypanocidal Activity was determined after subcutaneous administration; in short: as §1

Br.CCCCSc1ccc2n(c1)cc(-c1ccc(/C=N/NC(=N)NO)cc1)[n+]2C.[Br-]
CD50 [1]: 0.8 mg/kg | CD50 [2]: 26 mg/kg

Br.CCCSc1ccc2n(c1)cc(-c1ccc(/C=N/NC(=N)N3CCCC3)cc1)[n+]2C.[Br-]
CD50 [3]: 53 mg/kg | CD50 [4]: 0.1 mg/kg

Br.C[n+]1ccc(COc2ccc(/C=N/NC3=NCCN3)cc2)cc1.[Br-]
CD50 [5]: 424 mg/kg | CD50 [6]: 13 mg/kg

Br.C[n+]1ccccc1COc1ccc(/C=N/NC(=N)N2CCCC2)cc1.[Br-]
CD50 [7]: 0.1 mg/kg | CD50 [8]: 106 mg/kg

C=CC[n+]1c(-c2ccc(NC(C)=O)cc2)cn2ccccc21.[Br-]
CD50 [9]: 26 mg/kg

Br.CCCCNC(=N)N/N=C/c1ccc(-c2cn3ccccc3[n+]2C)cc1.[Br-]
CD50 [10]: 0.8 mg/kg

C[n+]1c(-c2ccc(/C=N/NC(=N)N3CCSC3)cc2)cn2ccccc21.Cc1ccc(S(=O)(=O)O)cc1.Cc1ccc(S(=O)(=O)[O-])cc1
CD50 [11]: 212 mg/kg | CD50 [12]: 13 mg/kg

Br.Cc1cccc2n1cc(/C=C/c1ccc(/C=N/NC3=NCCN3)cc1)[n+]2C.[Br-]
CD50 [13]: 26 mg/kg | CD50 [14]: 0.4 mg/kg

Br.Cn1c[n+](Cc2ccc(/C=N/NC(=N)N)cc2)c2ccccc21.[Br-]
CD50 [7]: 6.6 mg/kg | CD50 [15]: 424 mg/kg

Br.C[n+]1c(-c2ccc(/C=N/NC(=N)NN3CCOCC3)cc2)cn2ccccc21.[Br-]
CD50 [16]: 0.8 mg/kg | IC50 [17]: 9.7 µg/mL | IC50 [18]: 6.7 µg/mL

Br.CSC(=N)N/N=C/c1ccc(-c2cn3ccccc3[n+]2C)cc1.[Br-]
IC50 [17]: 5.8 µg/mL | CD50 [19]: 6.6 mg/kg | IC50 [18]: 3.8 µg/mL

Br.Cc1ccc2n(c1)cc(-c1ccc(/C=N/NC3=NCCCN3)cc1)[n+]2C.[Br-]
CD50 [20]: 0.2 mg/kg

Cc1ccc(S(=O)(=O)[O-])cc1.Cc1cccc2n1cc(/C=C/c1ccc(/C=N/NC(=O)c3ccc(N)cc3)cc1)[n+]2C
CD50 [21]: 6.6 mg/kg

C[n+]1cccc(COc2ccc(/C=N/NC(=N)NO)cc2)c1.Cc1ccc(S(=O)(=O)O)cc1.Cc1ccc(S(=O)(=O)[O-])cc1
CD50 [16]: 1.6 mg/kg | IC50 [17]: 10.3 µg/mL | IC50 [18]: 3.8 µg/mL

CCCCSc1ccc2n(c1)cc(-c1ccc(/C=N/NC(=N)N)cc1)[n+]2C.Cc1ccc(S(=O)(=O)O)cc1.Cc1ccc(S(=O)(=O)[O-])cc1
CD50 [22]: 106 mg/kg | CD50 [23]: 0.4 mg/kg

Br.Cc1ccc2n(c1)cc(COc1ccc(/C=N/NC(=N)N3CCCC3)cc1)[n+]2C.[Br-]
CD50 [24]: 13 mg/kg | CD50 [25]: 0.8 mg/kg

Br.C[n+]1c(-c2ccc(/C=C/C=N/NC(=N)N3CCCC3)cc2)cn2ccccc21.[Br-]
CD50 [26]: 0.8 mg/kg | CD50 [3]: 53 mg/kg

Br.CC/N=C(\NCC)N/N=C/c1ccc(-c2cn3cc(C)ccc3[n+]2C)cc1.[Br-]
CD50 [27]: 1.6 mg/kg

Br.Cc1ccc2n(c1)cc(-c1ccc(/C=N/NC(=N)N3CCCC3)cc1)[n+]2C.[Br-]
CD50 [28]: 0.1 mg/kg

Br.Cn1c[n+](Cc2ccc(/C=N/NC(=N)N3CCCC3)cc2)c2ccccc21.[Br-]
IC50 [17]: 0.7 µg/mL | CD50 [5]: 424 mg/kg | IC50 [18]: 0.6 µg/mL | CD50 [29]: 6.6 mg/kg

C[n+]1c(-c2ccc(/C=N/Nc3nc[nH]n3)cc2)cn2ccsc21.[Br-]
CD50 [10]: 13 mg/kg

C[n+]1c(-c2ccc(/C=N/NC(=N)N[N+](=O)[O-])cc2)cn2ccccc21.[Br-]
CD50 [30]: <26 mg/kg

Cc1ccc2n(c1)cc(-c1ccc(/C=N/NC(=N)N[N+](=O)[O-])cc1)[n+]2C.[Br-]
CD50 [31]: <26 mg/kg
